Consider 48 sequences from the EternaBench riboswitch data.

This series has as its system MS2 coat protein. The series is described as follows: apparent Kd, MS2 coat protein; higher = weaker binding; RNA-MaP array; FMN 200 µM where present. The procedure, abridged: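 The apparent Kd is the median of filtered binding-curve fits, one per cluster, to green signal normalised to red-channel RNA signal and control-cluster median Fmax. The clusters were on Illumina sequencing chips, and stalled E. coli RNA polymerase had transcribed the designs on them. Titration used SNAP-549-labelled MS2 coat protein from 0.7 or 1.5 nM, doubling to 3 µM, without and then with constant ligand, in 100 mM Tris-HCl pH 7.5, 80 mM KCl, 4 mM MgCl2, BSA, DTT, yeast tRNA and Tween-20.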

The mark [1] stands for this setting: designed as: OFF switch for flavin mononucleotide, no ligand.
The mark [2] stands for this setting: ligand present: flavin mononucleotide, designed as: OFF switch for flavin mononucleotide.
Setting [3] is: designed as: ON switch for flavin mononucleotide, no ligand.
[4] abbreviates: ligand present: flavin mononucleotide, designed as: ON switch for flavin mononucleotide.

As a reminder, the apparent Kd is the concentration giving half-maximal binding under the conditions of the assay. As for “UGAUAGGACAGAGGAUAUGCGUAUAGUUACCUCUACAUGAGGAUCACCCAUGUAGAAGGCUGUCCUAUCUAAGUCGGAAACGAC”, the “apparent Kd” value under setting [1] was found to be 5.8 nM and the “apparent Kd” value under setting [2] turned out to be 5.61 nM.
Take “GCGAAUAUGGGUUAGGAUAUGCGCGCAUGUACAUGAGGAUCACCCAUGUUUACGGGCGCCUUUGAGCAGAAGGAGCUAAUCAACGC”: the “apparent Kd” value reads like this: under setting [3], 36.5 nM; under setting [4], 27.6 nM.
For “CAGAAGUCAGGAUAUGCAUGGCGGGACUUGCGUCGUGGCGUGCAGAAGGGACAUGAGGAUCACCCAUGUGGAGG”, the “apparent Kd” value runs as follows: under setting [1], 171 nM; under setting [2], 222 nM.
For “UGCUAGUCAGGAUAUACGAACAUGUCGCCAGAUGUCAAGGUACAUGAGGAUCACCCAUGUAGAAGGGACUAGAA”, in that order: 39.2 nM and 107 nM.
In the same order, the values of “UUUUUUGUUGUGAGGAUAUCGUUGUGGAUGUGGAUCGAGAAGGCACAUGAGGAUCACCCAUGUUUGUUGUGGUU” are 102 nM and 158 nM.
In the case of “ACAUGAGGAUCACCCAUGUUAAAUUAGGAUAUUUGACUGCACAUGAGGUUCACCCAUGUUCUACCGAAGAAGGGAUAAAUAAUU”, the “apparent Kd” value is, setting by setting: under setting [3], 49 nM; under setting [4], 50 nM.
Consider “CCGUAGCAAGGAUAUACAUGAGGAUCACCCAUGUGUGUCAGUGUGGGUAGACAUUAAUGUAGAAGGUGCGACUG”, for which the “apparent Kd” value came out at 64.8 nM under setting [1] and 161 nM under setting [2].
In the same order, the values of “CAACUGAGCGUAAAUUACCUGAACAUGAGGAUCACCCAUGUGGAGGAUAUUGACUUAGCAAAACUCGAGAAGGCCACUGGGAUG” are 39 nM and 18.2 nM.
In the case of “GCCAUCACGUGAGGAUAUGCUCCCGUUUCGGGAGCAGAAGGCAUGUCAUCAGACAUGAGGAUCACCCAUGUAGUUAAGAUGGCA”, the “apparent Kd” value reads like this: under setting [3], 43.6 nM; under setting [4], 13.1 nM.
In the case of “AUCAGCUCGUCAGGAUAUACGUCAAUGCGUCAGCAGUGUGGUAAGAUCACAUGAGGAUCACCCAUGUAGAAGGGACGAGCUGAU”, the “apparent Kd” value reads like this: under setting [1], 125 nM; under setting [2], 572 nM.
In the same order, the values of “CCCUACACCGAGAAGGGCACGUAUUGAAGAGGGUGCCAGGAACAUCACAUGAGGAUCACCCAUGUGCAGGAUAUCGGCAGGAAC” are 9.41 nM and 19.9 nM.
On to “AUGGAUACCACAGGAUAUAGCUAGCAUAGCUAGCUAGAAGGGUGGUCCAUCCUAUGUAAAUACAUGAGGAUCACCCAUGUGUCC”, for which the “apparent Kd” value under setting [3] stood at 403 nM and the “apparent Kd” value under setting [4] came out at 207 nM.
For “UCACGGAGCCUAGGAUAUACAUGAGGAUCACCCAUGUAUUGACGUUAGUGCUGGACUGAUUUGCUGUAGAAGGAGGUCACUGAG”, the “apparent Kd” value stood at 16.6 nM under setting [1] and 18.3 nM under setting [2].
For “UCGCUGCGAGGAUAUACGUUUGCGCGCUUUCGUUUGCGCGUACAUGAGGAUCACCCAUGUAGAAGGCGCGCCGC”, the “apparent Kd” value is 15.9 nM under setting [1] and 15.9 nM under setting [2].
Turning to “AGUAACAGAGGAUAUACUGUUUUAUGUGUUUGUUAUUUUAAACAUGAGGAUCACCCAUGUAGAAGGCUGAAUAA”, the “apparent Kd” value came to 24.3 nM under setting [1] and 23.4 nM under setting [2].
For the sequence “UUGGACGUCGUAGGAUAUGUAGGAUAUUCCUACAUGAGGAUCACCCAUGUUGACAUGGAAGAAAGACAGAAGGACGAUGUCCAU”, the “apparent Kd” value runs as follows: under setting [3], 325 nM; under setting [4], 8.48 nM.
Turning to “GUAGCUAUCGGAGGAUAUUCAUACCGGAAACGGACAUGAGGAUCACCCAUGUGGCGAAAGCCUUGGAAGAAGGCCGAUAGCUAC”, the “apparent Kd” value under setting [3] was 4.08 nM and the “apparent Kd” value under setting [4] was found to be 3.56 nM.
As to “UGUGUCAUCGAGAAGGCCUCAACAUGAGGAUCACCCAUGUUGUAAUAUGGGAGGAUAUCGAUGAUACAGCUACGUUUCGUAGCG”, the “apparent Kd” value reads like this: under setting [3], 19.8 nM; under setting [4], 5.56 nM.
On to “AAAAAACAUGAGGAUCACCCAUGUGAGGAUAUCGGAAAAGGAAAAAAAAAAAAGAAGACGAGAAGGCACAAAGA”, for which the “apparent Kd” value by setting is: under setting [1], 48.4 nM; under setting [2], 60.4 nM.
Take “UCAUUUAUCACAGGAUAUAUUAGUAUACAGUUGUUUGGCUCUUACAUAUUAAUAGAAGGGUGCAACAUGAGGAUCACCCAUGUA”: the “apparent Kd” value reads like this: under setting [3], 262 nM; under setting [4], 102 nM.
For the sequence “AGCUGUGGCCGAGGAUAUCUGACUUCAAUAACCGAAAUAUAAUCGGACAUGAGGAUCACCCAUGUAGAGAAGGCGGUCUCAGCA”, the “apparent Kd” value is 17.1 nM under setting [1] and 24.9 nM under setting [2].
In the same order, the values of “GGUCUAGGCGAAGGAUAUCCGUCGCGAGAUACUGGAGAAGGUCGCCUUGAUACAUGAGGAUCACCCAUGUGGCGGGUGAACCAA” are 98.5 nM and 19.3 nM.
For “AGUGUGUGGCAGGAUAUUCUGGUCGUGAGUCGGGAAGAAGGGUCUACAUGAGGAUCACCCAUGUGAGCGGUUGA”, in that order: 99.4 nM and 258 nM.
As for “GGCGGGCGAAACAUGAGGAUCACCCAUGUGUUAUACUUAAUAUAGGAUAUGUUUAUACUUUUUGGGCAGAAGGAUGCGCCUGCC”, the “apparent Kd” value reads like this: under setting [3], 37.9 nM; under setting [4], 33.4 nM.
For “GCGUGGAAUACAGGAUAUGUUGUACAAUAAUCUUUGAGGCAUUGAGAUAAAACAGAAGGGUAAACAUGAGGAUCACCCAUGUAA”, the “apparent Kd” value was found to be 24.7 nM under setting [1] and 19.6 nM under setting [2].
“GGGUCAAUCUUUAGGUGGCGAGACUAGGAUAUGAGUGGUCCCACAUGAGGAUCACCCAUGUGUACUUAGAAGGAGUAGCGCCGU”: the “apparent Kd” value amounted to 160 nM under setting [3] and 184 nM under setting [4].
On to “GGUUGGCGAGGAUAUACAUGAGGAUCACCCAUGUGAGAGAAAAAAGUGAGGAAGAAAAGUAGAAGGCGCUGACG”, for which the “apparent Kd” value runs as follows: under setting [1], 28.1 nM; under setting [2], 123 nM.
For “GUGUACAGAGGAUAUACAUGAGCUAGGAAACUAGCAACUUCACAUGAGGAUCACCCAUGUAGAAGGCUGUACAC”, in that order: 26 nM and 128 nM.
For “CCUAAACAUGAGGAUCACCCAUGUCAGGAUAUGGACCGUCUGGUGAAAUUCAGCUGGACCAGAAGGGACGUGGA”, in that order: 32.2 nM and 45.5 nM.
For “ACAUGAGGCGCAGGAUAUGCAACAUGAUGAGUAGCAGAAGGGUGACAACAUGAGGAUCACCCAUGUAACAUGAGGAUCACCCAU”, in that order: 28.3 nM and 33.3 nM.
Turning to “ACCUGGACCACAGGAUAUCCCAAUGUUUUACAGGGAGAAGGGUGAGAGUAUGACAUGAGGAUCACCCAUGUUGUCCAGGCGGAA”, the “apparent Kd” value under setting [3] turned out to be 442 nM and the “apparent Kd” value under setting [4] was determined as 191 nM.
As to “AGAAACUACGAGAAGGACAUAUGGUUCUUCAGUUACAUGAGGAUCACCCAUGUAGGAUAUCGUAGUUUCAGGAUCGUGAGAUCA”, the “apparent Kd” value is 7.33 nM under setting [1] and 21.7 nM under setting [2].
In the same order, the values of “GCUUUAUAGAUCCAUUUUAACAACAUGAGGAUCACCCAUGUGCAGGAUAUCGAUUGUUUUAUUUUCGAGAAGGGCAAAUUCAGC” are 35.2 nM and 87.7 nM.
As to “UUCAAUCACAUAGGAUAUAGAAUAAUAAUUUUUUACAUGAGGAUCACCCAUGUUUUAUUGGGUUUCUAGAAGGAUGAGUUAUUA”, the “apparent Kd” value runs as follows: under setting [3], 524 nM; under setting [4], 300 nM.
As for “GGGAAGUAAGGAUAUGCUGCUCGUCACUUGCGUGAUGAGUAGCAGAAGGUACAUGAGGAUCACCCAUGUAAAAA”, the “apparent Kd” value is 30.2 nM under setting [1] and 28.6 nM under setting [2].
Consider “GUACUACAUGAGGAUCACCCAUGUACAAAUGUACGAGGAUAUGCAUGGACGAAAGUUGGUGCAGAAGGCGUAGUAC”, for which the “apparent Kd” value reads like this: under setting [3], 24.9 nM; under setting [4], 24 nM.
Regarding “UUUGUUUUGCAAGGAUAUGUUUAAUUUUAGUUUCCUUACACAUGAGGAUCACCCAUGUUAUACUUACAGAAGGUGCGUAAUUUU”, the “apparent Kd” value reads like this: under setting [1], 126 nM; under setting [2], 94 nM.
With “GCGGCUAGUGCAGGAUAUCGGCGCGUGUAGCGCCGAGAAGGGCACAUGAGGAUCACCCAUGUGAUCAAUCACUGCUAAGGCCGC”, the “apparent Kd” value is 4.83 nM under setting [1] and 4.91 nM under setting [2].
In the same order, the values of “CCUCUACAUGAGGAUCACCCAUGUGAGGAUAUAUGCCCAUUACGCCAAGAGCGUGAUGAUAGAAGGCACAGGGU” are 22 nM and 72.7 nM.
For “AAAAUGUCAGGAUAUGCGAAGGCGUCUGACAGACGAGGAUUGCAGAAGGGACAUGAGGAUCACCCAUGUAAAAA”, in that order: 50.6 nM and 126 nM.
In the case of “AGGUGAGCUCGAUGGCGACAUGAGGAUCACCCAUGUACGAUCAGAAGGGCUCGGGCAAGAAGUGGGCAGGAUAUGGUCGGUGCC”, the “apparent Kd” value by setting is: under setting [1], 3.88 nM; under setting [2], 4.51 nM.
For “CGCACUGAUAGAGGAUAUGUUUAACAUGAGGAUCACCCAUGUGUACAAGUAUCAAUAUUUAUCAAACAGAAGGCUAUUAGUGCG”, in that order: 4.84 nM and 3.88 nM.
For “UUUUUGUGAGGAUAUCAGUAGUAGAACAAUAGUACUACUACUGAGAAGGCACAUGAGGAUCACCCAUGUUCCUU”, in that order: 16 nM and 34.6 nM.
In the same order, the values of “UCAGGCUUCGAGAAGGACAUGAAUCGUAGCAUUGCUACGAUGAAAUAUACAUGAGGAUCACCCAUGUAGGAUAUCGGAGUCUGC” are 5.35 nM and 6.13 nM.
Take “UAGGUGGAAGGAUAUACAUAUGGCCUAUGAGAUACUUCACGACAUGAGGAUCACCCAUGUAGAAGGUCUACCGU”: the “apparent Kd” value under setting [1] came out at 17.9 nM and the “apparent Kd” value under setting [2] came to 39.4 nM.
In the same order, the values of “GUACGUGGACAGAAGGCGACAUGAGGAUCACCCAUGUUGGCUCGCGUAUGAGCAAUCCGCAUGAUUGAGGAUAUGUCUGCGGGC” are 9.05 nM and 49.7 nM.
In the case of “CUUCUGUGAGGAUAUUAGUAGUAAAUAAAUAAAAUUAUUACUGAGAAGGCACAUGAGGAUCACCCAUGUUCCUC”, the “apparent Kd” value under setting [1] came to 35.1 nM and the “apparent Kd” value under setting [2] was found to be 392 nM.
For “UCUACAUAAAUUCAUCAAUACAGUAAGGAUAUGAGAUACAUGAGGAUCACCCAUGUGCAUGUGAAUUAGAAGGUACAAUUAACU”, in that order: 14.4 nM and 12 nM.
